The values below come from article PMC3759693 (Genes & Development, 2013).

The test system of data set [1] is recruitment of NBS1 R28A mutant to DNA damage sites. As to the kind of experiment: Laser microirradiation, relocation of NBS1 R28A-GFP in MEFs. Type of data set: cell-based, mouse. The following applies: wild-type MEFs. The gist of the method: (§1)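 U2OS cells or MEFs (wild-type or knockout) on glass-bottomed dishes expressed GFP-fused proteins or mutants. Microirradiation used an equal laser pulse energy and exposure time for every cell, with live imaging. Where used, 100 nM olaparib, 10 μM GLTN or 10 μM wortmannin was added 1 h before irradiation. GFP intensity at the laser line was quantified; normalized curves from 50 cells over three experiments were averaged, ± SD.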

The test system of data set [2] is PARG-dependent PAR hydrolysis. As to the kind of experiment: PAR at DNA damage sites after laser microirradiation. The class given is cell-based. The following applies: 10 μM GLTN; Supplemental Fig. 7C.
The subject of data set [3] is recruitment of PNKP to DNA damage sites. As to the kind of experiment: Laser microirradiation, relocation of PNKP. The class given is cell-based. The essentials: as §1
Data set [4] has as its system G2/M checkpoint. As to the kind of experiment: G2/M checkpoints assay, phospho-histone H3 flow cytometry. The class given is cell-based. Particulars: olaparib treatment. The gist of the method:
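Stable cells expressing siRNA-resistant Flag-tagged wild-type NBS1 were pretreated with or without olaparib, then given 0 or 2 Gy IR with 1 h recovery. Cells fixed in 70% ethanol and stained with rabbit anti-phospho-histone H3 (Ser10) plus FITC anti-rabbit secondary. RNase A treatment and propidium iodide staining followed. pH3-positive fraction measured by flow cytometry.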
A general note: Flow cytometry measures light scatter and fluorescence of single cells or particles in a stream.

In data set [5] the test system is early DNA damage repair in U2OS cells. As to the kind of experiment: Neutral comet assay. The class given is cell-based. The following applies: 4 Gy IR, olaparib treatment.
In data set [6] the test system is recruitment of NBS1 to DNA damage sites. As to the kind of experiment: Laser microirradiation, relocation of NBS1-GFP in MEFs. The class given is cell-based, mouse. The following applies: 100 nM olaparib 1 h before laser microirradiation. The gist of the method: as §1
For data set [7], the system named is early phosphorylation of 53BP1. As to the kind of experiment: IP/Western blot of 53BP1 phosphorylation after IR. Particulars: cells pretreated with olaparib, then irradiated. The class given is cell-based. The essentials: (§2)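 U2OS cells were given 137Cs IR (10 Gy or indicated doses) and lysed at indicated times. Where used, 100 nM olaparib was added 1 h […]. Lysis on ice in NETN-100 (20 mM Tris-HCl pH 8.0, 100 mM NaCl, 1 mM EDTA, 0.5% NP-40). Soluble fractions were immunoprecipitated and western blotted with the indicated antibodies (e.g., anti-PAR, pATM, pCHK2, pSQpTQ). Triplicates.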
Background: Immunoblotting shows a protein as a band on a membrane.

For data set [8], the system named is early activation of ATM. Briefly: Western blot of pATM. The class given is cell-based. Particulars: after IR, cells pretreated with olaparib. The gist of the method: as §2
Data set [9] has as its system recruitment of XRCC1 to DNA damage sites. Briefly: Laser microirradiation, relocation of XRCC1. Type of data set: cell-based. The following applies: olaparib treatment; Supplemental Fig. 10C. The gist of the method: as §1
Data set [10] has as its system in vivo interaction between PAR and PNKP, APTX, Ligase4, XRCC1, NBS1. As to the kind of experiment: Co-IP of PAR with FHA/BRCT domain-containing proteins after IR. Type of data set: cell-based. The following applies: olaparib pretreatment. The essentials: as §2
The subject of data set [11] is recruitment of DNA Ligase4 to DNA damage sites. As to the kind of experiment: Laser microirradiation, relocation of Ligase4. The following applies: olaparib treatment; Supplemental Fig. 10B. Type of data set: cell-based. The gist of the method:
as §1

Data set [12] relates to wild-type or H2AX−/− MEFs. As to the kind of experiment: Colony formation assay after IR. Type of data set: cell-based, mouse. The following applies: 100 nM olaparib, low dose of IR. The essentials: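 500 wild-type or H2AX−/− MEFs seeded per well, then given graded 137Cs IR doses with or without 100 nM olaparib present in the medium throughout culture. After 7 d, cells fixed and crystal violet-stained; colonies of >50 cells counted. Triplicates, mean ± SD, Student's t-test.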

In data set [13] the test system is recruitment of NBS1 to DNA damage sites. Briefly: Laser microirradiation, relocation of NBS1-GFP in U2OS cells. Type of data set: cell-based. The following applies: 10 μM wortmannin 1 h before laser microirradiation. The essentials: as §1
Data set [14] has as its target T1, BRCT domain of MDC1 (Homo sapiens, UniProt Q14676).
T1 sequence (Q14676 1891-2089 limits assumed): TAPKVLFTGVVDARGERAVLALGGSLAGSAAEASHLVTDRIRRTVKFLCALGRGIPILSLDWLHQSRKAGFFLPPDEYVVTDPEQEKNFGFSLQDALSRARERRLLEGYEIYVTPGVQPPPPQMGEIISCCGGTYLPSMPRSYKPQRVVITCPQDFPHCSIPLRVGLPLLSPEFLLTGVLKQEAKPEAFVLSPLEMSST
As to the kind of experiment: Affinity of MDC1 BRCT domain with PAR. The class given is binding. The essentials:
(§3)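 Recombinant domains expressed in E. coli, or by baculovirus for NBS1 FHA+BRCT (C-terminal GST), and purified. ITC at 16°C: protein at 20∼60 μM final in 10 mM Na2HPO4 (pH 7.5), 100 mM NaCl. Syringe ligand (PAR, ADP-ribose or iso-ADP-ribose) at 150∼750 μM final in the same buffer, with PAR counted as ADP-ribose units. 0.4 μL preinjection, then 19 × 2 μL injections at 120 sec, 1000 rpm. Isotherms integrated and fitted.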

In data set [15] the target is T2, FHA domain of RNF8 (Homo sapiens, UniProt O76064).
T2 sequence (O76064 38-92 limits assumed): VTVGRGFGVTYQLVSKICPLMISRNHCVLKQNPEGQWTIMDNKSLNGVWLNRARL
Briefly: Interaction with RNF8 FHA domain. Particulars: Supplemental Fig. 3. The class given is binding. The gist of the method:
as §3

In data set [16] the target is XRCC1 (amino acids 379–400) peptide (Homo sapiens, UniProt P18887). Briefly: Dot blot, pull-down or ITC with XRCC1 peptide. Type of data set: binding. Particulars: pull-down, or ITC assay, data not shown. On the technique in general: Isothermal titration calorimetry measures the heat released or taken up as one component is titrated into another.
XRCC1 (amino acids 379–400) peptide, sequence (P18887 379-400 limits assumed): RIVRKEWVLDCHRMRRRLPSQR
Data set [17] deals with BRCT domain of BRCA1 (Homo sapiens, UniProt P38398). Briefly: Affinity of BRCA1 BRCT domain with PAR. The class given is binding. The gist of the method:
as §3

Data set [18] concerns the target FHA domain of CHK2 (Homo sapiens, UniProt O96017). Briefly: Interaction with CHK2 FHA domain. The class given is binding. The following applies: Supplemental Fig. 3. The essentials:
as §3

BRCT domain of BRCA1, sequence (P38398 1646-1859 limits assumed): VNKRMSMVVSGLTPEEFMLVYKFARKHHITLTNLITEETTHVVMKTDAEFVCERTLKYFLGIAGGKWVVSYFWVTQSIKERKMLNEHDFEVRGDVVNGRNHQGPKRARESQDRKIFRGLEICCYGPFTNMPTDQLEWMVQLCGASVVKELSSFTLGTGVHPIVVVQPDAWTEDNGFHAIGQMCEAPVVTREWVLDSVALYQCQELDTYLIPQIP
FHA domain of CHK2, sequence (O96017 113-175 limits assumed): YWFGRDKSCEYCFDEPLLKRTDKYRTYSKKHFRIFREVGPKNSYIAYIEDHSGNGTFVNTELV

Turning to `O=C(OC[C@H]1O[C@@H](OC(=O)c2cc(O)c(O)c(OC(=O)c3cc(O)c(O)c(O)c3)c2)[C@H](OC(=O)c2cc(O)c(O)c(OC(=O)c3cc(O)c(O)c(O)c3)c2)[C@@H](OC(=O)c2cc(O)c(O)c(OC(=O)c3cc(O)c(O)c(O)c3)c2)[C@@H]1OC(=O)c1cc(O)c(O)c(OC(=O)c2cc(O)c(O)c(O)c2)c1)c1cc(O)c(O)c(OC(=O)c2cc(O)c(O)c(O)c2)c1` [GLTN, gallotannin], in data set [1] (GLTN treatment), the “retention of NBS1 R28A mutant at DNA damage sites” value is given as “stabilized NBS1 at DNA damage sites”. Further, in data set [2], the “half-life of PAR at DNA damage sites” value is listed as “significantly prolonged”.
In the case of `O=C(c1cc(Cc2n[nH]c(=O)c3ccccc23)ccc1F)N1CCN(C(=O)C2CC2)CC1` [olaparib], the “early recruitment of PNKP to DNA damage sites” value in data set [3] (olaparib treatment, Supplemental Fig. 9A) is “impaired the early recruitment”. Besides, in data set [4], the “arrest at the G2/M boundary after IR” value is recorded as “could not be fully arrested at the G2/M boundary”. In addition, in data set [5], the “DNA damage repair (comet assay tail moment)” value was “significantly impaired”. Moreover, in data set [1] (olaparib treatment), the “recruitment of NBS1 R28A mutant to DNA damage sites” value was “abolished the recruitment of NBS1”. Moreover, the “recruitment of NBS1 to DNA damage sites” value in [6] (H2AX−/− cells) was “abolished both the fast recruitment and slow accumulation of NBS1”; in data set [6] (wild-type MEFs) it was “abolished the early recruitment of NBS1”. The “relocation of NBS1 to DNA damage sites” value in data set [6] (MDC1−/− cells) is recorded as “abolished the relocation of NBS1”. In data set [7], the “early phosphorylation of 53BP1” value is “clearly suppressed”. Besides, the “early activation of ATM” value in data set [8] is on record as “impaired”. In addition, the “fast recruitment of XRCC1 to DNA damage sites” value in data set [9] is “abolished fast recruitment”. For the same compound, the “in vivo interaction of FHA/BRCT domain-containing proteins with PAR” value in [10] is recorded as “no longer interacted with PAR in vivo”. Further, the “early recruitment of DNA Ligase4 to DNA damage sites” value in [11] is reported as “impaired the early recruitment”. Further, the “sensitivity to IR-induced DNA damage (colony formation)” value was “hypersensitive” in [12] (H2AX−/− MEFs) and “could still be resistant” in [12] (wild-type MEFs).
On to `COC[C@H]1OC(=O)c2coc3c2[C@@]1(C)C1=C(C3=O)[C@@H]2CCC(=O)[C@@]2(C)C[C@H]1OC(C)=O` [wortmannin], for which, in data set [3] (wortmannin treatment, Supplemental Fig. 9D), the “retention of PNKP at DNA damage sites” value is listed as “significantly impaired”. Also, the “recruitment of NBS1 to DNA damage sites” value in [13] was “could still be recruited”.
As to poly(ADP-ribose) [PAR], the “affinity with PAR” value in [14] and in data set [17] was “do not have the affinity” in each case. The “interaction with the FHA domain” value in [15] and in data set [18] was “failed to interact” in each case. Also, the “binding between the peptide and PAR” value in [16] is reported as “did not detect any binding”.
